Published values collected from several papers.
Read-out: cell growth or viability

SMILES | cell line | technique | concentration | time | endpoint | result
CC(=O)Nc1ccc(Oc2nnc(-c3ccc(Cl)cc3)c3ccccc23)cc1 | MCF7 | MTT | 1.25 µM | – | cell death | 93.9%
CC(=O)c1nn(-c2ccc(C)cc2)/c(=N/N=C(\C)c2ccc(NC(=O)c3ccccc3)cc2)s1 | MCF7 | MTT | 10 µM | – | viability | 6.47%
COc1ccc(CNC[C@@](C)(O)[C@@H]2CC[C@@H](C)C[C@H]2OCc2ccccc2)cc1 | MCF7 | MTT | 10 µM | 72 h | inhibition | 92.4%
Cc1c(C(=O)O)ccc2c3n(nc12)[C@@H]1[C@H](C3)N(CC2CC2)[C@@]2(C(=O)Nc3cc(Cl)ccc32)[C@H]1c1cccc(Cl)c1F | SJSA-1 | ATP luminescence | – | – | IC50 | 12 nM
COc1ccc(CNC[C@](O)(COCc2ccc(OC)cc2)[C@@H]2CC[C@@H](C)C[C@H]2OCc2ccc(OC)cc2)cc1 | MCF7 | MTT | 10 µM | 72 h | inhibition | 101%
O=C(Nc1ccccc1)Nc1ccc(Oc2nnc(-c3ccc(Cl)cc3)c3ccccc23)cc1 | MCF7 | MTT | 0.625 µM | – | cell death | 95.4%
C=CC(=O)NC1CCN(c2ncc3ncnc(Nc4ccc(Oc5ccc6c(c5)ncn6C)c(C)c4)c3n2)CC1 | SNU-398 | – | – | – | EC50 | 36.5 nM
CCOC(=O)c1nn(-c2cccc(Cl)c2)/c(=N/N=C(\C)c2ccc(NC(=O)c3ccc(Cl)cc3)cc2)s1 | MCF7 | MTT | 78 nM | – | viability | 73.5%
